The text below walks through data of ChEMBL document CHEMBL1149106, “Design, synthesis, and evaluation of aza-peptide epoxides as selective and potent inhibitors of caspases-1, -3, -6, and -8” (J Med Chem, 2004).

Each structure is given as a SMILES string. Calls of active or inactive are those of the source. The calls are words filed in the database; no cut-off is given here. Where only a bound is given, the exact number is not on record here.

For the first assay, the target named is T1, Caspase-6 (Homo sapiens) (UniProt P55212).
T1 sequence (whole entry): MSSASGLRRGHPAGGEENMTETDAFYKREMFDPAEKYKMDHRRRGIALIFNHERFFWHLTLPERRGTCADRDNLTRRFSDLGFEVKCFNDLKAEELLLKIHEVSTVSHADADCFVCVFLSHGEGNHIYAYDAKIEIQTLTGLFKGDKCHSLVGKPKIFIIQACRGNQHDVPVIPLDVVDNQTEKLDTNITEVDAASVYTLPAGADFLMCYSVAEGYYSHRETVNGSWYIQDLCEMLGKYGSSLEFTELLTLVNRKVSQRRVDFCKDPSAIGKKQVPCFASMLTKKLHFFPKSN
Nature of the assay: Second-order inhibition rate of caspase-6 was determined by progress curve method. Summed up:
(§1)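 Caspases-3, -6 and -8 were assayed in 50 mM HEPES, 100 mM NaCl, 0.1% (w/v) CHAPS, 10% (w/v) sucrose and 10 mM DTT, pH 7.4. Substrate: Cbz-DEVD-AFC or Cbz-DEVD-AMC.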
For the molecule `CC(C)[C@H](NC(=O)CCc1ccccc1)C(=O)N[C@@H](C)C(=O)NN(CC(=O)O)C(=O)[C@@H]1O[C@H]1C(=O)OCc1ccccc1`, the k2 is 15 M⁻¹ s⁻¹.

The molecule `CCOC(=O)[C@H]1O[C@@H]1C(=O)N(CC(=O)O)NC(=O)[C@@H](NC(=O)[C@H](CCC(=O)O)NC(=O)[C@H](CC(=O)O)NC(=O)OCc1ccccc1)C(C)C` gave a k2 of 5440 M⁻¹ s⁻¹.

`CCOC(=O)[C@@H]1O[C@H]1C(=O)N(CC(=O)O)NC(=O)[C@@H](NC(=O)C(CCC(=O)O)NC(=O)[C@H](CC(C)C)NC(=O)OCc1ccccc1)[C@@H](C)O` (stereo partly specified): the k2 came out at 4390 M⁻¹ s⁻¹.

A further assay has as its target T2, Caspase-3 (Homo sapiens) (UniProt P42574).
T2 sequence (whole entry): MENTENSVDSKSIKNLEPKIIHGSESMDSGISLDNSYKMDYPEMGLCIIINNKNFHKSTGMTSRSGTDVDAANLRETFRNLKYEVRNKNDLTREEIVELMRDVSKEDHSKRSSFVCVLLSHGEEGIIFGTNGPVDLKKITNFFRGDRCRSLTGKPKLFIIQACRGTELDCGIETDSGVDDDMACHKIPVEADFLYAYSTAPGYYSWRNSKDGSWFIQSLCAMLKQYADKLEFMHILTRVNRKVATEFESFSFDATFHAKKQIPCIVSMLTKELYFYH
Kind of assay: Second-order inhibition rate of caspase-3 was determined by progress curve method. The essentials: as §1
On to `CCOC(=O)[C@H]1O[C@@H]1C(=O)N(CC(=O)O)NC(=O)[C@@H](NC(=O)[C@H](CCC(=O)O)NC(=O)[C@H](CC(=O)O)NC(=O)OCc1ccccc1)C(C)C`, for which the k2 was found to be 1.07e+06 M⁻¹ s⁻¹.

As for `CCOC(=O)[C@@H]1O[C@H]1C(=O)N(CC(=O)O)NC(=O)[C@@H](NC(=O)C(CCC(=O)O)NC(=O)[C@H](CC(C)C)NC(=O)OCc1ccccc1)[C@@H](C)O` (stereo partly specified), the k2 is 3250 M⁻¹ s⁻¹.

Another assay deals with Granzyme B (Homo sapiens) (UniProt P10144). Kind of assay: Tested for inhibition of granzyme B by the compound.
Granzyme B (Homo sapiens), sequence (P10144 whole entry): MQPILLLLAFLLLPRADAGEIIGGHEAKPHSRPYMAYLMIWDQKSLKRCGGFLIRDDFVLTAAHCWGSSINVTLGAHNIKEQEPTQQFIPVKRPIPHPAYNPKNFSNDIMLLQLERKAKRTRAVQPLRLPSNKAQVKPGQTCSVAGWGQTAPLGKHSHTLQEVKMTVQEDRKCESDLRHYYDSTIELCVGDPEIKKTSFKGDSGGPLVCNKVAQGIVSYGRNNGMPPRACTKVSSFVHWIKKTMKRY
The molecule `CCOC(=O)[C@H]1O[C@@H]1C(=O)N(CC(=O)O)NC(=O)[C@@H](NC(=O)[C@H](CCC(=O)O)NC(=O)[C@H](CC(=O)O)NC(=O)OCc1ccccc1)C(C)C` displayed a k obs / 1 of less than 0.1 M⁻¹ s⁻¹.

For a further assay, the target named is T2, Caspase-3 (Homo sapiens). Nature of the assay: Second-order inhibition rate of caspase-3 was determined by progress curve method; No inhibition. Summed up: as §1
As to `CC(C)[C@H](NC(=O)CCc1ccccc1)C(=O)N[C@@H](C)C(=O)NN(CC(=O)O)C(=O)[C@@H]1O[C@H]1C(=O)OCc1ccccc1`, the k2 result is “inactive”.

The target in a further assay is T3, Papain (Carica papaya) (UniProt P00784).
T3 sequence (whole entry): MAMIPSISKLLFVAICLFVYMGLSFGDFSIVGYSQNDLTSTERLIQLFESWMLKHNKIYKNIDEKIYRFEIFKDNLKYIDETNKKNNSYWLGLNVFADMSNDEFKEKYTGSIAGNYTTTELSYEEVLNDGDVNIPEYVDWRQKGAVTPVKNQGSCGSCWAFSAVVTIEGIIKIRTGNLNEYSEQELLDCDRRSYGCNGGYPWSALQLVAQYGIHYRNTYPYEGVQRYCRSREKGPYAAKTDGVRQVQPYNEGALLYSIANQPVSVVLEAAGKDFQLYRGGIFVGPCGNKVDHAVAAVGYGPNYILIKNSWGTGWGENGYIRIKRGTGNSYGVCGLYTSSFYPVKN
Nature of the assay: Tested for inhibition of papain by the compound; NI = No Inhibition.
On to `CCOC(=O)[C@H]1O[C@@H]1C(=O)N(CC(=O)O)NC(=O)[C@@H](NC(=O)[C@H](CCC(=O)O)NC(=O)[C@H](CC(=O)O)NC(=O)OCc1ccccc1)C(C)C`, for which the “k obs / 1” value was “inactive”.

Consider `CCOC(=O)[C@@H]1O[C@H]1C(=O)N(CC(=O)O)NC(=O)[C@@H](NC(=O)C(CCC(=O)O)NC(=O)[C@H](CC(C)C)NC(=O)OCc1ccccc1)[C@@H](C)O` (stereo partly specified), for which the “k obs / 1” value was “inactive”.

A further assay deals with Cathepsin B (Homo sapiens) (UniProt P07858). Kind of assay: Tested for inhibition of cathepsin B by the compound; NI = No Inhibition.
On to `CCOC(=O)[C@H]1O[C@@H]1C(=O)N(CC(=O)O)NC(=O)[C@@H](NC(=O)[C@H](CCC(=O)O)NC(=O)[C@H](CC(=O)O)NC(=O)OCc1ccccc1)C(C)C`, for which the “k obs / 1” value was “inactive”.

As to `CCOC(=O)[C@@H]1O[C@H]1C(=O)N(CC(=O)O)NC(=O)[C@@H](NC(=O)C(CCC(=O)O)NC(=O)[C@H](CC(C)C)NC(=O)OCc1ccccc1)[C@@H](C)O` (stereo partly specified), the “k obs / 1” value was “inactive”.

A further assay has as its target T4, Caspase-1 (Homo sapiens) (UniProt P29466).
T4 sequence (whole entry): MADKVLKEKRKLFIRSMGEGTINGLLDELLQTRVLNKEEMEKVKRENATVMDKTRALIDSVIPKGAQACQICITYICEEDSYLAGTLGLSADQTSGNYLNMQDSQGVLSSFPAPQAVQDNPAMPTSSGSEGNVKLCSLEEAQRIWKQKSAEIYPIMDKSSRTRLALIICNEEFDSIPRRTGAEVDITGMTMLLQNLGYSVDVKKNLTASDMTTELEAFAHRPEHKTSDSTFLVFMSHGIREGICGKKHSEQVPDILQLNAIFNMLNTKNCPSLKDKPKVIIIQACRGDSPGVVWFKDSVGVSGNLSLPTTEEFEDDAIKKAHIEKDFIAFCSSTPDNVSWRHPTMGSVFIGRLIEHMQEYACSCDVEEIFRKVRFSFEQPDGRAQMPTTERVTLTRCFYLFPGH
Nature of the assay: Second-order inhibition rate of caspase-1 was determined by progress curve method. Summed up:
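Caspase-1 assay buffer: 100 mM HEPES, 0.5 mM EDTA, 20% (v/v) glycerol, 5 mM DTT, pH 7.5. Substrate: Ac-YVAD-AMC.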
As for `CC(C)[C@H](NC(=O)CCc1ccccc1)C(=O)N[C@@H](C)C(=O)NN(CC(=O)O)C(=O)[C@@H]1O[C@H]1C(=O)OCc1ccccc1`, the k2 was determined as 1860 M⁻¹ s⁻¹.

For the molecule `CCOC(=O)[C@H]1O[C@@H]1C(=O)N(CC(=O)O)NC(=O)[C@@H](NC(=O)[C@H](CCC(=O)O)NC(=O)[C@H](CC(=O)O)NC(=O)OCc1ccccc1)C(C)C`, the k2 was 11800 M⁻¹ s⁻¹.

Molecule `CCOC(=O)[C@@H]1O[C@H]1C(=O)N(CC(=O)O)NC(=O)[C@@H](NC(=O)C(CCC(=O)O)NC(=O)[C@H](CC(C)C)NC(=O)OCc1ccccc1)[C@@H](C)O` (stereo partly specified) displayed a k2 of 19600 M⁻¹ s⁻¹.

Another assay relates to Cathepsin B. Nature of the assay: Tested for inhibition of cathepsin B by the compound; NI = No Inhibition.
On to `CCOC(=O)[C@H]1O[C@@H]1C(=O)N(CC(=O)O)NC(=O)[C@@H](NC(=O)[C@H](CCC(=O)O)NC(=O)[C@H](CC(=O)O)NC(=O)OCc1ccccc1)C(C)C`, for which the “k obs / 1” value is “inactive”.

For the molecule `CCOC(=O)[C@@H]1O[C@H]1C(=O)N(CC(=O)O)NC(=O)[C@@H](NC(=O)C(CCC(=O)O)NC(=O)[C@H](CC(C)C)NC(=O)OCc1ccccc1)[C@@H](C)O` (stereo partly specified), the “k obs / 1” value was “inactive”.

The target in another assay is Caspase-8 (Homo sapiens) (UniProt Q14790). Kind of assay: Second-order inhibition rate of caspase-8 was determined by progress curve method. Summed up: as §1
Caspase-8 (Homo sapiens), sequence (Q14790 217-374 limits assumed): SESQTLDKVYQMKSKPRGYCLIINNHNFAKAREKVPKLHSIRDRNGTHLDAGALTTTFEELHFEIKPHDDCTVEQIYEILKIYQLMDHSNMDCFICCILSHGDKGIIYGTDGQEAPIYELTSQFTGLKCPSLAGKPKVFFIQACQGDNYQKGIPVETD
Caspase-8 (Homo sapiens), sequence (Q14790 385-479 limits assumed): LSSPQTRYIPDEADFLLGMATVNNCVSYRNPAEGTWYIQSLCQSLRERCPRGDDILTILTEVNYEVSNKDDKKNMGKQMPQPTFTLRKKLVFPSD
`CC(C)[C@H](NC(=O)CCc1ccccc1)C(=O)N[C@@H](C)C(=O)NN(CC(=O)O)C(=O)[C@@H]1O[C@H]1C(=O)OCc1ccccc1` displayed a k2 of 185 M⁻¹ s⁻¹.

`CCOC(=O)[C@H]1O[C@@H]1C(=O)N(CC(=O)O)NC(=O)[C@@H](NC(=O)[C@H](CCC(=O)O)NC(=O)[C@H](CC(=O)O)NC(=O)OCc1ccccc1)C(C)C` returned a k2 of 95500 M⁻¹ s⁻¹.

As to `CCOC(=O)[C@@H]1O[C@H]1C(=O)N(CC(=O)O)NC(=O)[C@@H](NC(=O)C(CCC(=O)O)NC(=O)[C@H](CC(C)C)NC(=O)OCc1ccccc1)[C@@H](C)O` (stereo partly specified), the k2 was 34700 M⁻¹ s⁻¹.

Tested on in another assay: not listed separately
Kind of assay: Tested for inhibition of chymotrypsinogen by the compound; NI = No Inhibition.
As to `CCOC(=O)[C@H]1O[C@@H]1C(=O)N(CC(=O)O)NC(=O)[C@@H](NC(=O)[C@H](CCC(=O)O)NC(=O)[C@H](CC(=O)O)NC(=O)OCc1ccccc1)C(C)C`, the k obs / 1 came to 46 M⁻¹ s⁻¹.

`CCOC(=O)[C@@H]1O[C@H]1C(=O)N(CC(=O)O)NC(=O)[C@@H](NC(=O)C(CCC(=O)O)NC(=O)[C@H](CC(C)C)NC(=O)OCc1ccccc1)[C@@H](C)O` (stereo partly specified) had a k obs / 1 of 15 M⁻¹ s⁻¹.
